Six compounds from ChEMBL document CHEMBL1765022, “Synthesis and biological evaluation of tetracyclic thienopyridones as antibacterial and antitumor agents” (Bioorg Med Chem, 2011) can be followed below.

Each structure is given as a SMILES string. Converted amounts (≈) assume the structure as drawn.

Assay [1] concerns Staphylococcus aureus. As to the kind of experiment: Antimicrobial activity against Staphylococcus aureus ATCC 6538 by broth dilution method. It is filed as functional. In a few lines:
(§1)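 Twofold serial broth dilution in Mueller Hinton Broth. […] Growth (drug-free), DMSO solvent and organism-free sterility tubes were included. Three replicates per organism, at least three independent experiments.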

The test system of assay [2] is Priestia megaterium. The experiment in a line: Antimicrobial activity against Bacillus megaterium ATCC 19213 by broth dilution method. It is filed as functional. In a few lines:
as §1

In assay [3] the test system is Candida tropicalis. The experiment in a line: Antimicrobial activity against Candida tropicalis ATCC 1369 by broth dilution method. It is filed as functional. In a few lines: (§2)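 Fungi were tested by twofold serial broth dilution in Sabouraud Dextrose Broth. Inoculum was 1x10³ CFU/mL, with 48 h at 30 °C before MIC determination. Growth, DMSO solvent and sterility controls were included. Three replicates per organism, at least three independent experiments.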

Assay [4] in a line: Inhibition of Escherichia coli topoisomerase 4 assessed as decatenation of kDNA after 30 mins by electrophoresis. In outline: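 E. coli topoisomerase IV decatenation of kinetoplast DNA was run in 40 mM HEPES-KOH pH 7.6 with 100 mM potassium glutamate, at varying compound amounts. Products were separated by agarose electrophoresis and quantified by gel documentation. IC₅₀ (µg/mL) is the concentration halving decatenation relative to drug-free enzyme control.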

The test system of assay [5] is Bacillus subtilis. As to the kind of experiment: Antimicrobial activity against Bacillus subtilis ATCC 6633 by broth dilution method. Format: functional. In a few lines: as §1
A short description of assay [6]: Inhibition of Escherichia coli DNA gyrase assessed as reduction of DNA supercoiling activity using pBR322 DNA substrate after 30 mins by electrophoresis.
Assay [7] concerns Saccharomyces cerevisiae. As to the kind of experiment: Antimicrobial activity against Saccharomyces cerevisiae ATCC 9763 by broth dilution method. Format: functional. In a few lines:
as §2

The subject of assay [8] is Aspergillus niger. As to the kind of experiment: Antimicrobial activity against Aspergillus niger ATCC 6275 by broth dilution method. Format: functional. In outline: as §2
Assay [9] relates to Staphylococcus epidermidis. The experiment in a line: Antimicrobial activity against Staphylococcus epidermidis ATCC 12228 by broth dilution method. Format: functional. In outline: as §1
For assay [10], the system named is Staphylococcus aureus. As to the kind of experiment: Antimicrobial activity against quinilone-pencillin-resistant Staphylococcus aureus isolate SAR 4790 by broth dilution method. Format: functional. In a few lines: (§3)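 Twofold serial broth dilution in Mueller Hinton Broth. […] Drug-free tubes, DMSO-only tubes and organism-free tubes served as growth, solvent and sterility controls. Three replicates per organism, at least three independent experiments.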

The subject of assay [11] is Bacillus cereus. As to the kind of experiment: Antimicrobial activity against Bacillus cereus ATCC 11778 by broth dilution method. It is filed as functional. In a few lines: as §1
For assay [12], the system named is Haemophilus influenzae. As to the kind of experiment: Antimicrobial activity against Haemophilus influenzae ATCC 19418 by broth dilution method. It is filed as functional. In outline: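 H. influenzae was grown in Haemophilus Test Medium using twofold serial broth dilution. […] Drug-free, DMSO-only and organism-free control tubes were included. Triplicates, with at least three independent experiments.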

Assay [13] in a line: Antimicrobial activity against Bacillus thuringiensis var.kurstaki BGSC 4D1 by broth dilution method. It is filed as functional, Bacillus thuringiensis serovar kurstaki. In a few lines: as §1
Assay [14] concerns Acinetobacter baumannii. The experiment in a line: Antimicrobial activity against Acinetobacter baumannii ATCC 19606 by broth dilution method. Format: functional. In outline:
as §1

Assay [15] relates to Staphylococcus aureus. The experiment in a line: Antimicrobial activity against quinilone-pencillin-resistant Staphylococcus aureus isolate SAR 72 by broth dilution method. It is filed as functional. In outline:
as §3

Assay [16] relates to Pseudomonas aeruginosa. As to the kind of experiment: Antimicrobial activity against Pseudomonas aeruginosa ATCC 9027 by broth dilution method. It is filed as functional. In outline:
as §1

Assay [17] relates to NHDF. The experiment in a line: Antitumor activity against human NHDF cells after 72 hrs by MTT assay. It is filed as functional, cell-based. In a few lines:
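Cells were kept at 37 °C in 5% CO₂, in medium with 2 mM glutamine and 10% FBS; HuDe fibroblasts were grown in DMEM. Compounds were freshly dissolved in DMSO (final ≤0.1% v/v; controls received equal solvent) and applied at 0.1–20 µM for 72 h. Viability was read by MTT. IC₅₀ was extrapolated from Hill-fitted dose–response curves, from at least three independent experiments.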

In assay [18] the test system is Escherichia coli. As to the kind of experiment: Antimicrobial activity against Escherichia coli ATCC 8739 by broth dilution method. It is filed as functional. In outline: as §1
The subject of assay [19] is Escherichia coli. As to the kind of experiment: Antimicrobial activity against quinilone-pencillin-resistant Escherichia coli clinical isolate by broth dilution method. It is filed as functional.
Assay [20] has as its system Acinetobacter baumannii. As to the kind of experiment: Antimicrobial activity against quinilone-pencillin-resistant Acinetobacter baumannii clinical isolate by broth dilution method. It is filed as functional.
For assay [21], the system named is Staphylococcus epidermidis. As to the kind of experiment: Antimicrobial activity against quinilone-pencillin-resistant Staphylococcus epidermidis clinical isolate by broth dilution method. It is filed as functional.

As for `O=C(O)c1cn(C2CC2)c2cc(N3CCNCC3)c(F)cc2c1=O` [CIPROFLOXACIN], the MIC in [1] is 0.3 mg/L (≈ 0.905 µM); in [2], 0.007 mg/L (≈ 0.0211 µM); in assay [3], > 100 mg/L; in assay [5] it was 0.03 mg/L (≈ 0.0905 µM); in [7], > 100 mg/L; in assay [8] it was > 100 mg/L. In addition, the MIC was 0.07 mg/L (≈ 0.211 µM) in assay [9]; > 100 mg/L in [10]; 0.3 mg/L (≈ 0.905 µM) in assay [11]; 0.15 mg/L (≈ 0.453 µM) in assay [12]; 0.03 mg/L (≈ 0.0905 µM) in assay [13]; 0.7 mg/L (≈ 2.11 µM) in [14]. Further, the MIC in assay [15] amounted to 100 mg/L (≈ 302 µM); in assay [16], 0.07 mg/L (≈ 0.211 µM). The IC50 in assay [4] is 4.6 mg/L (≈ 13.9 µM); in assay [6], 0.34 mg/L (≈ 1.03 µM).

As for `Cc1c2ccncc2c(C)c2c1[nH]c1ccccc12` [ELLIPTECINE], the IC50 in assay [17] was > 10 µM.

For the compound `CO/N=C1\CN(c2nc3c(cc2F)c(=O)c(C(=O)O)cn3C2CC2)CC1CN` (configuration not stated) [GEMIFLOXACIN], the MIC in [1] is 0.015 mg/L (≈ 0.0385 µM); in assay [18], 0.015 mg/L (≈ 0.0385 µM); in assay [2], 0.0003 mg/L (≈ 0.00077 µM); in assay [3] it was > 100 mg/L; in [5] it was 0.007 mg/L (≈ 0.018 µM); in [7], > 100 mg/L. In addition, the MIC in assay [19] was 50 mg/L (≈ 128 µM); in assay [8], > 100 mg/L; in assay [20], 100 mg/L (≈ 257 µM); in assay [9], 0.015 mg/L (≈ 0.0385 µM); in assay [10], 50 mg/L (≈ 128 µM); in assay [21], 50 mg/L (≈ 128 µM). In addition, the MIC in assay [11] is 0.07 mg/L (≈ 0.18 µM); in assay [12], 0.015 mg/L (≈ 0.0385 µM); in assay [13], 0.015 mg/L (≈ 0.0385 µM); in assay [14], 0.3 mg/L (≈ 0.77 µM); in assay [15], 6 mg/L (≈ 15.4 µM); in [16] it was 0.07 mg/L (≈ 0.18 µM).

`C[C@H]1COc2c(N3CCN(C)CC3)c(F)cc3c(=O)c(C(=O)O)cn1c23.C[C@H]1COc2c(N3CCN(C)CC3)c(F)cc3c(=O)c(C(=O)O)cn1c23.O` [LEVOFLOXACIN]: the MIC in [1] was 0.07 mg/L; in assay [2], 0.03 mg/L; in [3], > 100 mg/L; in [5], 0.03 mg/L; in assay [7], > 100 mg/L; in [19], 25 mg/L. The MIC is > 100 mg/L in assay [8]; > 100 mg/L in assay [20]; 0.15 mg/L in assay [9]; 100 mg/L in assay [10]; > 100 mg/L in assay [21]; 0.15 mg/L in assay [11]. Besides, the MIC worked out at 0.15 mg/L in assay [12]; 0.07 mg/L in assay [13]; 0.15 mg/L in assay [14]; 25 mg/L in assay [15]; 0.3 mg/L in assay [16].

On to `Clc1ccc(COC(Cn2ccnc2)c2ccc(Cl)cc2Cl)c(Cl)c1` (configuration not stated) [MICONAZOLE], for which the MIC in assay [3] was 6 mg/L (≈ 14.4 µM); in [7] it was 12 mg/L (≈ 28.8 µM); in assay [8] it was 3 mg/L (≈ 7.21 µM).

As for `COc1c(N2C[C@@H]3CCCN[C@@H]3C2)c(F)cc2c(=O)c(C(=O)O)cn(C3CC3)c12` [MOXIFLOXACIN], the MIC in assay [1] was 0.03 mg/L (≈ 0.0747 µM); in assay [18] it was 0.03 mg/L (≈ 0.0747 µM); in assay [2] it was 0.003 mg/L (≈ 0.00747 µM); in assay [3] it was > 100 mg/L; in [5], 0.015 mg/L (≈ 0.0374 µM); in assay [7], > 100 mg/L. Besides, the MIC in [8] is > 100 mg/L; in [9], 0.07 mg/L (≈ 0.174 µM); in assay [10], 50 mg/L (≈ 125 µM); in [11], 0.3 mg/L (≈ 0.747 µM); in assay [12], 0.03 mg/L (≈ 0.0747 µM); in assay [13], 0.03 mg/L (≈ 0.0747 µM). Also, the values for the MIC in assay [14], in assay [15] and in [16] were 0.15 mg/L (≈ 0.374 µM), 12 mg/L (≈ 29.9 µM) and 0.7 mg/L (≈ 1.74 µM), respectively. Moreover, the results for the IC50 in [4] and in assay [6] were 5 mg/L (≈ 12.5 µM) and 0.85 mg/L (≈ 2.12 µM), respectively.
